# HIV Env fusion – blocks HIV Env-driven cell-cell fusion. inhibition, % at 12.3 µM. AID 651610. hit rate 1.1% among 360,000. HeLa-JRFL Env/CEM21 cell fusion, luciferase;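 active means mean replicate inhibition score of at least 50 and every replicate individually at or above 50; inconclusive means only one of the two criteria met; inactive means mean below 50 and not all replicates reaching 50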;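 further: 0% = plate neutral controls and 100% = maraviroc near 300 nM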
# Rtt109 HAT inh – C. albicans Rtt109 histone acetyltransferase inhibition; Q5AAJ8; purified Rtt109/Vps75, ThioGlo CoA-SH fluorescence, 4 h; inhibition, % at 34.9 µM; hit rate 0.16% among 330,000; AID 540336;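 active means inhibition of at least 50% in every replicate; inconclusive means best replicate reaches 50% inhibition but some replicates fall short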
# Target sequence (Q5AAJ8 whole entry, looked up): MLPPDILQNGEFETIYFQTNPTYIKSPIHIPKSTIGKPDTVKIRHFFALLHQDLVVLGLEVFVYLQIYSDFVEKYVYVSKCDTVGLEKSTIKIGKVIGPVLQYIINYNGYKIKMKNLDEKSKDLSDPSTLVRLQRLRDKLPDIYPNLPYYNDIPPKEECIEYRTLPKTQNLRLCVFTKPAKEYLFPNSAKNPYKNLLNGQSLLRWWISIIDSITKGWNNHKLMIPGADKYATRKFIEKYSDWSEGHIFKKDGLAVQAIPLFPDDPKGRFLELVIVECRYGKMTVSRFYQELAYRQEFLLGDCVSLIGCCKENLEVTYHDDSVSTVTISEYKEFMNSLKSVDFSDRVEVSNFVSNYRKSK
# N-glyco inh – N-linked glycosylation inhibition | D54 ERlucT glycosylation luciferase reporter, 24 h; percent of 100 nM tunicamycin response | reporter increase, % at 12.5 µM | hit rate 0.23% among 360,000;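 active means mean luciferase reporter signal, scaled so untreated is 0 and the glycosylation-blocking control 100, at or above a set limit in every replicate; inconclusive means mean reaches the limit but not every replicate does; inactive means mean below the limit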;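 further: luciferase carries N-glycosylation sites so blocking glycosylation raises the light; 0% = median of neutral control wells and 100% = median of 100 nM tunicamycin wells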
# Arr AP2 block – human beta-arrestin and AP2 interaction inhibition. FITC-arrestin peptide / GST-AP2 beads, flow cytometry; AP2 beta2 appendage carries R879A mutation. inhibition, % at 10 µM. hit rate 0.31% among 340,000. AID 504490;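 active means inhibition above a set limit, near 3 SD of compounds lacking own fluorescence, cut at about 54% in these data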;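 further: plate controls were DMSO wells for no effect and 5 µM unlabelled arrestin peptide for full effect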
#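 Assay system: GST-AP2 R879A bound to glutathione beads, E. coli-expressed; Medium: PBS with 0.05% Tween 20 and 0.1% BSA; Also added: fluorescein-tagged arrestin peptide at 50 nM final; Timing: 12 min plus 1 h, RT; Measured by: flow cytometry, FL1 (488/535 nm); Evaluation: percent drop in bead-associated FITC signal.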
# PAX8 inh HTS – inhibitors of PAX8 transcriptional activity in RMG-I cells; hit rate 1.2% among 360,000; inhibition, % at 12.6 µM; RMG-I TPO-luciferase reporter, SteadyGlo, 24 h;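 active means mean replicate inhibition at least 60% with every replicate also reaching 60%; inconclusive means only one of the two criteria is met; inactive means mean below 60% and not all replicates reaching 60%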;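 further: luciferase light reporting Pax8 driven TPO promoter activity; plate controls were median of neutral control wells for no effect and mitoxantrone controls for full effect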
# PfHsp90 set2 – growth inhibition of yeast expressing Plasmodium Hsp90 | S. cerevisiae expressing PfHsp90, BacTiter-Glo ATP, 48 h; yeast lacking PDR1 and PDR3 efflux regulators | inhibition, % at 9.4 µM | hit rate 0.32% among 310,000;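 active means every replicate shows inhibition above about 80%, whatever the replicate mean, limit read from the data; inconclusive means mean inhibition reaches the set limit but some replicate falls short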;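 further: 0% = DMSO neutral controls and 100% = 20 µM radicicol positive controls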
# Numbers without * were called inactive; ? = inconclusive; nt = no result shown; [ ] = another dose, or the depositor's remark. An excerpt weighted towards active compounds, which were near 2.3% of everything screened.
SMILES,HIV Env fusion,Rtt109 HAT inh,N-glyco inh,Arr AP2 block,PAX8 inh HTS,PfHsp90 set2
N#CC(C#N)=C1C=CC=CN1/C(=C\c1ccco1)C(=O)c1ccccc1,-308.8,4.3,-16.3,8.8,121.9*,30.0
Cn1c(N)c(C(=O)COC(=O)c2ccccc2C(=O)c2ccccc2)c(=O)n(C)c1=O,nt,3.4,1.6,-3.6,5.8,-12.6
O=C(Nc1ncc([N+](=O)[O-])s1)c1ccc2c(c1)OCO2,34.0,7.1,-18.8,2.8,75.4*,53.3
CN(C)c1ccc2nc3ccc(=O)cc-3sc2c1,65.8*,nt,-8.1,nt,nt,nt
C=CC[C@@H](CC(=O)N(CCO)Cc1ccccc1)C(=O)N[C@H](COC(=O)[C@H](CC=C)CC(=O)OC(C)(C)C)Cc1c[nH]c2ccccc12,-176.1,7.6,-5.0,-0.9,37.1,-17.7
CN(C)C(=O)c1ccc(-c2ccc([C@@H]3[C@@H](CO)N4C(=O)CN(C(=O)C5CCCC5)C[C@@H]34)cc2)cc1,nt,nt,nt,nt,-2.7,nt
CCOc1ccc(/C=N/NC(=O)c2cc3c(OC)cccc3[nH]2)cc1,-6.3,1.0,50.3*,31.6,11.5,-5.7
COC(=O)C1=C(C)N(Cc2ccc(C(F)(F)F)cc2)C(=NCc2ccccc2)NC1c1ccccc1 (centres undefined),-28.2,nt,nt,nt,12.5,nt
CCCC(=O)Nc1ccc2c(c1)C(=O)N(C)[C@H]1CC[C@@H](CC(=O)Nc3cn(C)nc3C)O[C@@H]1CO2,nt,nt,nt,nt,2.8,nt
Cc1cccc(CN2C(=O)N/C(=C/c3cc(C)n(-c4ccccn4)c3C)C2=O)c1,nt,12.6,-1.6,11.8,nt,-17.0
Cc1ccc(S(=O)(=O)Nc2ccc3cc([N+](=O)[O-])ccc3c2[N+](=O)[O-])cc1,12.3,10.7,1.2,-0.8,5.0,110.8*
Cc1ccc(S(=O)(=O)Nc2ccc3c(c2)C(=O)N([C@@H](C)CO)C[C@@H](C)[C@@H](CN(C)CC2CCCCC2)OCCCC[C@H](C)O3)cc1,-20.8[16.7 µM],nt,nt,nt,25.3,nt
CCCn1c(C)cc(C(=O)CN2C(=O)c3ccccc3S2(=O)=O)c1C,67.3*,nt,-17.1,nt,96.2*,nt
C[C@H](CO)N1C[C@H](C)[C@H](CN(C)Cc2cccnc2)Oc2cc(C#CCN(C)C)ccc2S1(=O)=O,-40.0[16.7 µM],nt,nt,nt,nt,nt
Cc1noc(C)c1S(=O)(=O)N(C)C[C@@H]1Oc2ccc(NC(=O)Nc3cccc4ccccc34)cc2CC(=O)N([C@H](C)CO)C[C@@H]1C,78.7*[16.7 µM],nt,nt,nt,-7.6,nt
Cc1cccc(OCC(=O)Nc2nonc2NC(=O)COc2cccc(C)c2)c1,-56.9,9.3,3.2,21.8,nt,-66.1
COC(=O)[C@@]1(Cc2ccccc2)[C@H]2C(=O)N(Cc3ccccc3)C(=O)[C@H]2[C@H]2CN=C(SCC(=O)c3ccccc3)N21,16.4,-3.3,15.6,-0.6,-8.0,4.0
Clc1ccc(N=c2ssnc2Cl)cc1,?,7.6,0.7,3.7,3.2,103.8*
C[C@@H]1CCCCO[C@@H](CN(C)C(=O)Nc2ccc3c(c2)OCO3)[C@H](C)CN([C@@H](C)CO)C(=O)c2cc(NC(=O)Cc3ccccc3)ccc2O1,9.7[16.7 µM],nt,nt,nt,-16.6,nt
CN(C)c1ccc(C=c2c3ccccc3n3c2c2ccccc2[n+]3C)cc1,58.1*,5.0,-4.4,21.6,87.8*,-24.4
C[C@H]1CCCCO[C@H](CN(C)Cc2ccc(C(F)(F)F)cc2)[C@@H](C)CN([C@@H](C)CO)C(=O)c2cc(NC(=O)Nc3ccc(F)cc3)ccc2O1,57.6*[16.7 µM],nt,nt,nt,95.5*,nt
COc1ccc(S(=O)(=O)Nc2ccc3c(c2)CC(=O)N([C@H](C)CO)C[C@H](C)[C@@H](CN(C)Cc2ccc(Oc4ccccc4)cc2)O3)cc1,9.1[16.7 µM],nt,nt,nt,68.0*,nt
CNC[C@H]1Oc2ccc(NC(=O)NC(C)C)cc2C(=O)N([C@@H](C)CO)C[C@@H]1C,-6.5[16.7 µM],nt,nt,nt,-9.6,nt
F[B-](F)(F)c1cc2cc(Br)ccc2s1,nt,-6.0,1.1,26.8,nt,116.9*
CC(=O)N(C)C[C@@H]1Oc2cc(-c3cccnc3)ccc2S(=O)(=O)N([C@@H](C)CO)C[C@@H]1C,29.5[16.7 µM],nt,nt,nt,-25.1,nt

# Screens from PubChem.
